PubChem BioAssay
Active and inactive are the calls of the source.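 How the source made its calls, unless noted: active means viability at or below 10% of carrier control in both of two separate runs; inconclusive means viability at or below 10% in only one of the two runs; inactive means the rest.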

Tests used:
[1] = Her2 expression decrease, cell viability multiplex – SKBR3 breast tumor cells, AlphaScreen, ATP viability, primary screen (AID 461;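 active means Her2 level under about 52% in both replicate screens, with viability over 70% of control, limit read from the data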;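 on Her2 level: lower value means less Her2 protein in the cells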;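 on viability: percent of carrier control wells set as 100% viability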); details: SKBR3 Her2 protein level, 18-24 h, measured here: SKBR3 viability, ATP luminescence, at 10 µM
[2] = biological target: Receptor tyrosine-protein kinase erbB-2 (Homo sapiens) (UniProt P04626); test: as above; details: 18-24 h, at 10 µM, stronger effect = lower value
[3] = reduced viability of SK-BR-3 breast cancer cells – cell-based, 24 h, human, pilot screen (AID 572); details: SK-BR-3 viability, CellTiter-Glo luminescence, at 10 µM, stronger effect = lower value;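 further: compound exposure lasted between 18 and 24 h rather than exactly 24 h; 100% = carrier-treated control wells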
[4] = HUVEC growth inhibition – cell-based, human, primary screen (AID 575;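 active means viability at or below 30% in both replicate assays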;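 further: 100% = median of untreated cell wells with 0.1% DMSO on each plate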); details: HUVEC proliferation, CellTiter-Glo luminescence, 72 h; at 10 µM; stronger effect = lower value
Procedure, shortened: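 Test system: primary human umbilical vein endothelial cells; medium: endothelial basal medium with 2% FBS plus growth supplements; dosing: 10 µM compound only; times: 72 h treatment at 37 °C; signal: CTG luminescence; read-out: % viability relative to median vehicle-well signal on each plate; control set: vehicle and MePR control wells; plate: 384-well, collagen-coated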

[5] = H69AR cell proliferation blockers – human, duplicate replicates, primary screen (AID 580;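 active means viability at or under a set limit in both replicates, limit being median viability minus 3 SD, cut at about 48% in these data, passing the limit was not always enough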;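 further: 100% = mean luminescence of untreated wells and 0% = no signal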); details: H69AR lung tumor cells viability, ATP luminescence, 72 h; at 10 µM; stronger effect = lower value
[6] = MRP1 drug-resistance reversers in H69AR cells – cell-based, doxorubicin co-treatment, pilot screen (AID 601;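 active means viability loss from added drug above about 55%, and viability with drug at most 40%, in both replicates, limit read from the data, passing the limit was not always enough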); details: CellTiter-Glo, 72 h, at 10 µM; for differential viability (reversal): stronger effect = higher value
[7] = yeast transport mutant growth inhibition pilot in 384-well plates, post-Golgi transport modulator project (AID 636; in the data active means inhibition above about 31%); details: absorbance 615 nm, about 18 h, stronger effect = higher value
[8] = growth suppression of yeast trafficking mutant, preliminary HTS, modulators of trafficking downstream of Golgi apparatus project, 1536-format plate, OD 615 nm (AID 637; in the data active means inhibition above about 30%); details: yeast transport mutant growth, absorbance 615 nm, 18 h; stronger effect = higher value
[9] = H69AR cells + 2 uM doxorubicin, measured here: viability with 2 uM doxorubicin, stronger effect = lower value
[10] = H69AR cells, compound alone cytotoxicity

Chain of Receptor tyrosine-protein kinase erbB-2 (Homo sapiens) (P04626 whole entry, looked up): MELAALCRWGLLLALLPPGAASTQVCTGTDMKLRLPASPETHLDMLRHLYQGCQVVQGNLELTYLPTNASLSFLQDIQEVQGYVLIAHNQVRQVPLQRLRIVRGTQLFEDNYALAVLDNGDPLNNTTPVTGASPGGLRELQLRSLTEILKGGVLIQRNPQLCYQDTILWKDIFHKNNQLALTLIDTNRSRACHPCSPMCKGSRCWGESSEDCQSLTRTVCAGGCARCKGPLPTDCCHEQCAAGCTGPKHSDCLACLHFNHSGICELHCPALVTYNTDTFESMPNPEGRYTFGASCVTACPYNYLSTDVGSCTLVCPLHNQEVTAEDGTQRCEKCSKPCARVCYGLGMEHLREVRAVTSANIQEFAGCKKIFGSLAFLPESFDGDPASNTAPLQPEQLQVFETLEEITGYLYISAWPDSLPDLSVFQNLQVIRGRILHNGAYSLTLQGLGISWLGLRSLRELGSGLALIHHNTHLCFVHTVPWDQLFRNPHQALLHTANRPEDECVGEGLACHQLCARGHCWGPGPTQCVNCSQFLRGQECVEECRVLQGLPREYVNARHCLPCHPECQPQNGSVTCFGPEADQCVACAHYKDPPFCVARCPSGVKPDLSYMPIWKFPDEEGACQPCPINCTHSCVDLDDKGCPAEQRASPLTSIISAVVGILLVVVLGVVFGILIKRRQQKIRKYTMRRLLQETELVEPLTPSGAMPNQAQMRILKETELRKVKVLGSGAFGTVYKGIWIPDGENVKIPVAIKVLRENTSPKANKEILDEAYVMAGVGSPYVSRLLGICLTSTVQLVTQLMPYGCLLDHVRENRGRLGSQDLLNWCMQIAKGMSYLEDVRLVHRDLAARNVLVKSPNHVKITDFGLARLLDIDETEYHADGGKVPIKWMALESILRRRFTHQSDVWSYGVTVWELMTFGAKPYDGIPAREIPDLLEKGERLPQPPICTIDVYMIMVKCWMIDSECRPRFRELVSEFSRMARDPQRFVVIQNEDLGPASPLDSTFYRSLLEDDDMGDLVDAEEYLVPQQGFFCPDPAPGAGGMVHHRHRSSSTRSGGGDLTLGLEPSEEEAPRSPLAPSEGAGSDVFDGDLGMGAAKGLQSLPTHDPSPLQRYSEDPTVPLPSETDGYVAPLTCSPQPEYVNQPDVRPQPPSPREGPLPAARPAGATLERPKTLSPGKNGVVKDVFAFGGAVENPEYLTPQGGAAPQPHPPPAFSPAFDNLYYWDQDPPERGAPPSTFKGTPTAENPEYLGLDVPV

Compound	viability [1]	Her2 level [2]	viability [3]	viability [4]	viability [5]	differential viability (reversal) ([6]; H69AR cells + 2 uM doxorubicin)	viability [6, 9]	viability [6, 10]	inhibition [7]	inhibition [8]
CCOC(=O)C1CCN(C(=O)CSc2cc(=O)n(CC)c3ccccc23)CC1	85%	99.5% (inactive)	85% (inactive)	84% (inactive)	92.4% (inactive)	10.4% (inactive)	82%	92.4%	-0.39% (inactive)	-5.09% (inactive)
COC(=O)c1c(NC(=O)CSc2nnc(-c3cccnc3)n2Cc2ccco2)sc(C)c1C	87%	77% (inactive)	87% (inactive)	71.5% (inactive)	83.7% (inactive)	9.16% (inactive)	74.5%	83.7%	-5.14% (inactive)	-6.03% (inactive)
CCOC(=O)Cc1c(C)c2c(O)cc(O)cc2oc1=O	84.5%	77.5% (inactive)	84.5% (inactive)	97.3% (inactive)	99% (inactive)	12.2% (inactive)	86.8%	99%	-6.27% (inactive)	1.9% (inactive)
CC(=O)NCCn1c(SCC(=O)NCC2CCCO2)nc2ccccc2c1=O (stereo not given)	95%	99% (inactive)	95% (inactive)	109% (inactive)	98.5% (inactive)	10.1% (inactive)	88.4%	98.5%	-0.26% (inactive)	-8.1% (inactive)
COc1cc2c(cc1OC)-c1cc(Nc3ccc4c(c3)OCCO4)nc(=O)n1CC2	91.5%	82.5% (inactive)	91.5% (inactive)	63.2% (inactive)	71.2% (inactive)	-6.86% (inactive)	78.1%	71.2%	-0.91% (inactive)	-4.17% (inactive)
Cc1cnc(-c2nnc(N(C)C(=O)C3CCOC3)s2)cn1 (stereo not given)	90.5%	89.5% (inactive)	90.5% (inactive)	98.2% (inactive)	101% (inactive)	17% (inactive)	84.4%	101%	-1.45% (inactive)	-10.9% (inactive)
CC(=O)N1CCN(C(=O)COc2ccc(Br)cc2)CC1	108%	92.5% (inactive)	108% (inactive)	113% (inactive)	105% (inactive)	20.5% (inactive)	84.6%	105%	-2.03% (inactive)	0.16% (inactive)
C/C=C/Cn1c(Br)nc2c1c(=O)[nH]c(=O)n2C	101%	91% (inactive)	101% (inactive)	90.7% (inactive)	93.5% (inactive)	7.23% (inactive)	86.3%	93.5%	-6.53% (inactive)	0.16% (inactive)
O=C(NCCC1=CCCCC1)C1CC(=O)N(C2CCCCCC2)C1 (stereo not given)	98%	110% (inactive)	98% (inactive)	104% (inactive)	99.5% (inactive)	11% (inactive)	88.5%	99.5%	-1.15% (inactive)	-0.67% (inactive)
COc1ccc(C2C(C(=O)NCCN3CCOCC3)c3ccccc3C(=O)N2C2CCCCC2)cc1 (stereo not given)	88.5%	71% (inactive)	88.5% (inactive)	64.3% (inactive)	81.3% (inactive)	2.12% (inactive)	79.2%	81.3%	-3.33% (inactive)	0% (inactive)
CCOC(=O)c1cnn(-c2cc(C)c3cc(C)cc(C)c3n2)c1N	88.5%	104% (inactive)	88.5% (inactive)	95.5% (inactive)	82.5% (inactive)	-2.12% (inactive)	84.6%	82.5%	1.82% (inactive)	-8.89% (inactive)
CN(C)S(=O)(=O)c1ccc(Oc2ccc(S(=O)(=O)N(C)C)cc2)cc1	80.5%	96.5% (inactive)	80.5% (inactive)	54.4% (inactive)	93.8% (inactive)	-0.755% (inactive)	94.6%	93.8%	-2.4% (inactive)	-7.14% (inactive)
CCOc1nc(-c2ccccc2)ccc1-c1noc(-c2cccnc2)n1	76.5%	90% (inactive)	76.5% (inactive)	124% (inactive)	91.2% (inactive)	4.83% (inactive)	86.4%	91.2%	-0.26% (inactive)	0.33% (inactive)
O=C(Cn1nnc(-c2cccs2)n1)OC1CCCCC1	94.5%	104% (inactive)	94.5% (inactive)	81.7% (inactive)	110% (inactive)	16.9% (inactive)	93.3%	110%	-4.93% (inactive)	-3.39% (inactive)
CN(C)c1ccc(CNn2cnnc2)cc1	104%	88.5% (inactive)	104% (inactive)	95.8% (inactive)	100% (inactive)	-4.28% (inactive)	105%	100%	-4.08% (inactive)	0.67% (inactive)
O=C1c2ccccc2C(=O)N1CC(O)Cn1nnc2ccccc21 (stereo not given)	120%	108% (inactive)	120% (inactive)	90.9% (inactive)	95.9% (inactive)	4.44% (inactive)	91.5%	95.9%	-3.07% (inactive)	-3.71% (inactive)
